Source: PubChem (several laboratories)
Bfl-1 A1 inh: caspase 3/7 activation in MEF A1-2A-BIM cells, primary screen, A1 inhibitor project, cell-based, luminescence, HTS. caspase activation, % (no concentration beside the values). 330,000 compounds, 0.066% hits. AID 2462, 2010. Caspase-Glo 3/7 luminescence, 3 h; percent of clofoctol response, vehicle zero;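 active = over half of replicate activation scores above 10%, or exactly half above 10 with the replicate mean above 10; inconclusive = replicate mean below 10 yet half the replicates above 10; inactive = over half of replicates below 10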
HGIII-sPLA2 inh: human group III sPLA2 inhibitors, primary screen, biochemical, QFRET, BODIPY PC-A2 liposome substrate; Group 3 secretory phospholipase A2 (Homo sapiens), Q9NZ20; QFRET BODIPY PC-A2 liposome hydrolysis, fluorescence; inhibition, % at 12.2 µM; 370,000 compounds, 0.56% hits; AID 743126, 2013;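 active = inhibition above mean plus 3 SD of compounds lying within the high and low control bounds, cut at about 19% in these data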;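 also: 0% = median of test compound wells and 100% = no enzyme DMSO wells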
MC4R ag barr: MC4R agonists recruiting beta-arrestin, primary screen, cell-based, luminescence, agonist arm of biased-ligand search; Melanocortin receptor 4 (Homo sapiens), P32245; U2OS MC4R beta-arrestin complementation; percent of melanotan II response, DMSO zero; activation, % at 8.9 µM; 360,000 compounds, 0.98% hits;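 active = activation above a per-plate cutoff, the mean activation of sample wells on that plate plus 3 SD, cut at about 8% in these data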
Target sequence (P32245 whole entry, looked up): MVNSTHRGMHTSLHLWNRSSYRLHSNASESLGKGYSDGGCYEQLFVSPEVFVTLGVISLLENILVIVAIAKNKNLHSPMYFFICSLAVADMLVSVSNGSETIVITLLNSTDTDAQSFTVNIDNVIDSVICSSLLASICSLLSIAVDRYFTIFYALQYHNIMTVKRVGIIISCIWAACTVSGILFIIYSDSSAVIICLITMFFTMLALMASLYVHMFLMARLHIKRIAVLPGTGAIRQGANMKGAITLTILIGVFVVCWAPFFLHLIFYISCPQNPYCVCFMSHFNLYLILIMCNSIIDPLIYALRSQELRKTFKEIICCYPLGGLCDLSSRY
Granule exo inh: LAMP-1 surface exposure blockers, TALL-104 cells – cell-based, flow cytometry, MLPCN library, primary screen | inhibition, % at 10 µM | TALL-104 LAMP-1 surface exposure; cells stimulated with thapsigargin and PMA | 360,000 compounds, 0.66% hits;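 active = inhibition above about 55%, limit read from the data; inconclusive = no clear call, values can overlap the other calls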
MC4R antag cAMP: MC4R antagonists of cAMP signaling, primary screen, cell-based, TR-FRET, antagonist arm of biased-ligand search. inhibition, % at 6.5 µM. Melanocortin receptor 4 (Homo sapiens), P32245. MC4R-expressing cells, MTII-stimulated cAMP, LANCE TR-FRET. 360,000 compounds, 0.48% hits;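 active = inhibition above its plate's cutoff, the mean of tested wells on that plate plus 3 SD, cut at about 29% in these data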;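 also: 0% = Melanotan II alone and 100% = Melanotan II plus saturating MCL0020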
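material = U2OS cells stably expressing human melanocortin 4 receptor (MC4R) | also added = Melanotan II challenge | dosing = single nominal compound dose of 6.5 µM | detection = TR-FRET with Eu-cAMP and labeled anti-cAMP, 671 nm | replication = singlicate | timing = compound 30 min, challenge 1 h, detection 1 h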
NTR1 agonist: agonists of human NTR1, primary screen, imaging, U2OS cells, beta-arrestin-GFP, high content; Neurotensin receptor type 1 (Homo sapiens), P30989; NTR1-U2OS beta-arrestin-GFP spot imaging, agonist mode; activation, % at 20 µM; 330,000 compounds, 0.17% hits; AID 493036, 2011;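 active = activation at or above 40% of the spot to cytoplasm intensity ratio, with at least 20 cells analyzed; inconclusive = wells under 20 cells, flagged as cytotoxic or low count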;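 also: 0% = DMSO without peptide and 100% = 100 nM NTR1 peptide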
sPLA2 confirm: human group III sPLA2 inhibitors, confirmation, biochemical, QFRET, triplicate; inhibition, % at 12.2 µM; shares compounds with HGIII-sPLA2 inh; recombinant hGIII-sPLA2, BODIPY PC-A2 QFRET fluorescence; 2,000 compounds, 34% hits;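 active = mean inhibition across triplicates above the hit cutoff set in the earlier primary screen, cut at about 19% in these data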;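 also: 0% = enzyme with DMSO and 100% = DMSO wells lacking enzyme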
535nm interf: 535nm fluorescence optical interference, confirmation, artefact control for HGIII-sPLA2 inhibitor project, biochemical, QFRET | 2,000 compounds, 8.5% hits | shares compounds with HGIII-sPLA2 inh | BODIPY FL product fluorescence interference | inhibition, % at 12.2 µM | AID 743282, 2014;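 active = average inhibition above the solvent-only control mean plus 3 SD, cut at about 6% in these data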;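 also: 0% = DMSO with substrate plus product and 100% = DMSO with substrate alone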
Starred values were filed as active, the others as inactive; ? = inconclusive; nt = no result shown. An excerpt weighted towards active compounds, which were near 2.5% of everything screened.

SMILES	Bfl-1 A1 inh	HGIII-sPLA2 inh	MC4R ag barr	Granule exo inh	MC4R antag cAMP	NTR1 agonist	sPLA2 confirm	535nm interf
O=C(Nc1ccn(CCCNCc2ccccn2)c(=O)n1)OCc1ccccc1	nt	21*	-2	-8	8	nt	6	-16
CCOc1ccc2nc(Cl)c(C3CC(c4ccco4)=NN3S(=O)(=O)c3ccccc3)cc2c1 (stereo unspecified)	1	29*	-2	-2	8	-1	2	-13
Cc1ccc(-c2nnc(SCC(=O)Nc3ccc4c(c3)OCCO4)n2-c2ccc(C)cc2)cc1	nt	21*	nt	nt	nt	nt	-15	-23
CCOc1ccc(CN2CCCC(CO)(Cc3ccccc3F)C2)cc1 (stereo unspecified)	0	-6	1	-6	-5	2	nt	nt
O=C(CSc1nc2ccccc2[nH]1)N1CCN(C(=O)c2ccco2)CC1	0	19*	1	-4	11	-1	1	-4
COc1ccc(-c2cc(C(=O)OCC(=O)Nc3cc(C)on3)c3ccccc3n2)cc1OC	-1	10	1	0	14	12	nt	nt
Cc1cc(SCC(=O)NN=C2CCN(C(C)C)CC2)c(C)cc1Br	1	22*	0	-1	-7	3	4	-16
C=CCNC(=O)COc1cc(C)ccc1C	1	20*	1	0	2	0	3	-9
Cc1cccc(NCC(=O)NNC(=S)Nc2ccccc2)c1	0	23*	-4	-1	1	0	15	0
O=C(NC(=S)Nc1ccccn1)c1ccc(-c2ccccc2)cc1	-11	-5	1	-5	7	4	nt	nt
Cc1ccc(C(=O)OCC(=O)NC2CCCCC2)o1	0	4	-3	-2	3	0	nt	nt
CCOC(=O)N1CCN(CC(=O)Nc2ccc(Oc3ccccc3)cc2)CC1	0	-7	0	-1	8	1	nt	nt
CC(NC(=O)CN1CCOCC1)c1ccc(F)cc1 (stereo unspecified)	0	21*	-1	-2	-1	0	-5	-5
O=C1Nc2ccc(Br)cc2/C1=C/C(=O)c1ccc2c(c1)OCO2	?	26*	-5	40	-4	55*	42*	14*
COC(=O)c1ccc2c(=O)n(Cc3ccc(C(=O)NCCCN4CCC(C)CC4)cc3)c(=S)[nH]c2c1	-1	-5	2	1	4	-1	nt	nt
O=C(C(=O)N1CCN(C(=O)c2cccs2)CC1)c1cccc(C(F)(F)F)c1	nt	3	nt	nt	nt	nt	nt	nt
CCCCNC(=S)Nc1ccc2cn[nH]c2c1	1	21*	-1	1	4	0	6	-1
Cc1ccc(/C=N/N2CCN(Cc3ccccc3)CC2)cc1	0	3	-1	-1	7	-1	nt	nt
C[C@@H](N)C(=O)Nc1ccc(Cl)cc1C(=O)c1ccc[nH]1	nt	0	nt	nt	nt	nt	nt	nt
Cc1ccc(C)c(NC(=S)N2C3CCCC2CC(NC(=O)C2CC2)C3)c1 (stereo unspecified)	0	21*	0	6	3	0	2	-1
NC(=O)C1CC(=O)N(c2ccc(OCc3ccc(Cl)cc3)cc2)C1 (stereo unspecified)	-1	20*	0	2	20	-1	12	-8
O=C(NCCc1nc2ccccc2[nH]1)c1ccc(Br)o1	0	-1	0	-4	11	0	nt	nt
COc1ccc(NC(=O)C2(C)Cc3c(-c4ccccc4)ccnc3O2)cc1OC (stereo unspecified)	nt	-9	2	0	19	nt	nt	nt
O=C1c2ccccc2CN1CCSC(=S)N1CCOCC1	3	21*	1	-2	-7	-1	6	-10
CCc1cc(C(=O)Nc2nc(-c3ccccn3)cs2)sc1C	0	21*	-6	4	17	3	25*	3
SMILES	Bfl-1 A1 inh	HGIII-sPLA2 inh	MC4R ag barr	Granule exo inh	MC4R antag cAMP	NTR1 agonist	sPLA2 confirm	535nm interf
COc1cccc(Nc2nc(C(N)C(C)C)cs2)n1 (stereo unspecified)	nt	28*	1	-5	-10	nt	10	-13
COc1ccc(NC(=S)NCCCN2CCOCC2)cc1	-1	22*	0	9	14	0	1	0
CC1CN(c2ccc([N+](=O)[O-])c(NCCOc3ccccc3)c2)CCN1 (stereo unspecified)	1	39*	-3	5	-12	-2	10	-25
CC/C(=C\c1ccc(N(C)C)cc1)c1ccncc1	nt	23*	0	0	-1	nt	20*	0
CCCOc1ccc(Br)cc1CSC(=N)N	-1	35*	0	6	4	-1	18	-15
COc1ccccc1CNC(=O)c1cccc(S(=O)(=O)N2CCCC2)c1	nt	-3	-3	2	-1	1	nt	nt
Cc1ccc(S(=O)(=O)c2nc(-c3ccccc3)oc2NCc2cccnc2)cc1	1	-12	-2	1	4	0	nt	nt
COC(=O)C(Cc1ccccc1)NC(=O)CNS(=O)(=O)c1ccc(Br)cc1 (stereo unspecified)	0	4	-2	-1	5	0	nt	nt
CCOC(=O)c1ccc(S(=O)(=O)Nc2cc(C(C)(C)C)no2)cc1	0	-20	-2	0	-2	0	nt	nt
O=C(N[C@H](Cc1ccccc1)C(=O)NCCN1CCOCC1)[C@H]1O[C@@H](n2ccc(=O)[nH]c2=O)[C@H](O)[C@@H]1O	nt	1	nt	nt	nt	nt	nt	nt
COCCNC(=O)CSc1nc2cc(OC)c(OC)cc2c(=O)n1CCC1=CCCCC1	nt	-3	-1	-3	0	nt	nt	nt
CCOc1ccc(C(=O)Nc2nncs2)cc1OCC	0	22*	2	-2	-1	1	-2	1
CC(=O)C1=C(O)C(=O)N(C)C1c1ccccc1[N+](=O)[O-] (stereo unspecified)	0	25*	0	6	-6	1	-1	-2
